Common to all, as to format: functional
Assay [1] relates to Mycoplasmoides gallisepticum. As to the kind of experiment: The anti-mycoplasmal activity was determined against Mycoplasma gallisepticum K514 with the addition of copper (40 uM CuSO4). Summed up:
(§1)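 Broth-dilution MIC in modified Adler medium at pH 8.0, with heat-inactivated horse serum, benzylpenicillin and phenol red. CuSO4 was added to a final 40 μM. Compounds were in DMSO (final 1.25%) and tested in serial 2-fold dilutions, in duplicate, up to 100 μM. Each tube (3 mL) received 1 mL of fresh culture (A660 0.22, pH 6.8) and was incubated at 37 °C for 24 h. MIC was the lowest concentration without indicator color change.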

Assay [2] has as its system Mycoplasmoides gallisepticum. As to the kind of experiment: The anti-mycoplasmal activity was determined against Mycoplasma gallisepticum K514 without the addition of copper. Summed up: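 No copper was added; the medium's copper was below 3 μM. The medium was modified Adler at pH 8.0, with horse serum, benzylpenicillin and phenol red. Compounds were in DMSO (final 1.25%) and tested in serial 2-fold duplicate dilutions up to 100 μM. Each tube held 3 mL of medium plus 1 mL of fresh culture (A660 0.22) and was incubated at 37 °C for 24 h. MIC was the lowest concentration preventing phenol red color change.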

Assay [3] relates to Mycoplasmoides gallisepticum. As to the kind of experiment: The anti-mycoplasmal activity against Mycoplasma gallisepticum K514 with the addition of copper at 40 uM CuSO4. Summed up:
as §1

≈ marks a conversion by molar mass, not a printed value.

Take `N=C(Nc1nc(-c2ccccn2)cc2ccccc12)c1cccc(Cl)c1`: the figures for the MIC in assay [1] and in assay [2] were 0.195 µM (≈ 0.07 µg/mL) and 6.25 µM (≈ 2.24 µg/mL), respectively.

Consider `COc1cccc(C(=N)Nc2nc(-c3ccccn3)cc3ccccc23)c1`, for which the values for the MIC in assay [1] and in assay [2] were 0.078 µM (≈ 0.0276 µg/mL) and 1.56 µM (≈ 0.553 µg/mL), respectively.

For the compound `CC[C@H]1OC(=O)C[C@@H](O)[C@H](C)[C@@H](O[C@@H]2O[C@H](C)[C@@H](O[C@H]3C[C@@](C)(O)[C@@H](O)[C@H](C)O3)[C@H](N(C)C)[C@H]2O)[C@@H](CC=O)C[C@@H](C)C(=O)/C=C/C(C)=C/[C@@H]1CO[C@@H]1O[C@H](C)[C@@H](O)[C@@H](OC)[C@H]1OC` [TYLOSIN], the MIC in assay [1] and in assay [2] was 0.1 µM (≈ 0.0916 µg/mL) throughout.

As to `Nc1nc(-c2ccccn2)cc2ccccc12`, the results for the MIC in assay [3] and in assay [2] were 0.45 µM (≈ 0.0996 µg/mL) and 452 µM (≈ 100 µg/mL), respectively.

With `N=C(Nc1nc(-c2ccccn2)cc2ccccc12)c1ncccn1`, the MIC in assay [1] worked out at 0.0325 µM (≈ 0.0106 µg/mL); in assay [2] it was 0.195 µM (≈ 0.0636 µg/mL).

Consider `N=C(Nc1nc(-c2ccccn2)cc2ccccc12)c1ccccc1`, for which the results for the MIC in assay [1] and in assay [2] were 0.0634 µM (≈ 0.0206 µg/mL) and 0.195 µM (≈ 0.0633 µg/mL), respectively.

As for `N=C(Nc1nc(-c2ccccn2)cc2ccccc12)c1cnccn1`, the MIC in assay [1] came to 0.039 µM (≈ 0.0127 µg/mL); in assay [2], 0.195 µM (≈ 0.0636 µg/mL).

For the compound `N=C(Nc1nc(-c2ccccn2)cc2ccccc12)c1ccc(Cl)c(Cl)c1`, the MIC is 0.78 µM (≈ 0.307 µg/mL) in assay [1] and over 10 µM in assay [2].

In the case of `Cc1cccc2c(NC(=N)c3ccccn3)nc(-c3ccccc3)cc12`, the MIC in assay [1] and in assay [2] was over 100 µM each time.

For the compound `COc1ccc(C(=N)Nc2nc(-c3ccccn3)cc3ccccc23)cc1`, the MIC in assay [1] came to 0.104 µM (≈ 0.0369 µg/mL); in assay [2] it was 0.78 µM (≈ 0.276 µg/mL).

As to `N=C(Nc1nc(-c2ccccn2)cc2ccccc12)c1ccccn1`, the MIC stood at 0.0325 µM (≈ 0.0106 µg/mL) in assay [1] and 0.39 µM (≈ 0.127 µg/mL) in assay [2].

With `N=C(Nc1nc(-c2ccccn2)cc2ccccc12)c1ccc(Cl)cc1`, the values for the MIC in assay [1] and in assay [2] were 0.195 µM (≈ 0.07 µg/mL) and 6.25 µM (≈ 2.24 µg/mL), respectively.

Take `Cc1cccc(C(=N)Nc2nc(-c3ccccn3)cc3ccccc23)n1`: the MIC in assay [1] was 0.065 µM (≈ 0.0221 µg/mL); in assay [2], 0.39 µM (≈ 0.132 µg/mL).

As to `Cc1cccc(C(=N)Nc2nc(-c3ccccn3)cc3ccccc23)c1`, the MIC in assay [1] came to 0.0488 µM (≈ 0.0165 µg/mL); in assay [2] it was 0.78 µM (≈ 0.264 µg/mL).

`Cc1cc(C(=N)Nc2nc(-c3ccccn3)cc3ccccc23)ccn1`: the MIC was determined as 0.065 µM (≈ 0.0221 µg/mL) in assay [1] and 0.39 µM (≈ 0.132 µg/mL) in assay [2].

Consider `Cc1ccc(C(=N)Nc2nc(-c3ccccn3)cc3ccccc23)cc1`, for which the MIC in assay [1] was determined as 0.0683 µM (≈ 0.0231 µg/mL); in assay [2], 0.78 µM (≈ 0.264 µg/mL).

Take `N=C(Nc1ccccn1)c1ccccn1`: the values for the MIC in assay [3] and in assay [2] were 250 µM (≈ 49.6 µg/mL) and over 500 µM, respectively.

`Cc1cc(C)nc(C(=N)Nc2nc(-c3ccccn3)cc3ccccc23)n1`: the MIC in assay [3] was 0.0455 µM (≈ 0.0161 µg/mL); in assay [2], 0.195 µM (≈ 0.0691 µg/mL).

On to `N=C(Nc1nc(-c2ccccn2)cc2ccccc12)c1ccncc1`, for which the results for the MIC in assay [1] and in assay [2] were 0.039 µM (≈ 0.0127 µg/mL) and 0.39 µM (≈ 0.127 µg/mL), respectively.

As for CUPRIC SULFATE, in assay [2], inhibition of growth (MIC) required 700 µM.

The values are drawn from ChEMBL document CHEMBL1124405, “Synthesis and copper-dependent antimycoplasmal activity of 1-amino-3-(2-pyridyl)isoquinoline derivatives. 2. Amidines” (1989).
